In ChEMBL document CHEMBL1153481, “Chromane derivatives of small aromatic molecules: Chemoenzymatic synthesis and growth inhibitory activity on human tumor cell line LoVo WT” (Bioorg Med Chem, 2009):
The source made the active and inactive calls. The rule behind the calls is not given here.

How the values were obtained:
Type in all cases: functional, cell-based
[1] = test system: LoVo; assay: Induction of apoptosis in human wild type LoVo cells assessed as increase in hyplodiploid cells after 24 hrs by flow cytometry
How it was run: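 Apoptosis measured in LoVo WT cells after 24 h exposure as the percentage of hypodiploid cells (loss of fragmented DNA), determined by flow cytometry.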

[2] = test system: LoVo; assay: Cytotoxicity against human wild type LoVo cells after 48 hrs by MTS assay
How it was run: (§1)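 LoVo WT human colon adenocarcinoma cells grown in D-MEM F12 with 10% FBS, penicillin/streptomycin, 37 °C, 5% CO2. Seeded 1 × 10^4 cells/well, medium replaced after 1 day with exposure medium containing test agents (0.1–300 µM; DMSO 0.3% or less). After 1–3 day exposure, MTS/PMS added for 2 h at 37 °C; formazan absorbance read at 490 nm. Viability expressed relative to DMSO-only controls.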

[3] = test system: LoVo; assay: Cytotoxicity against human wild type LoVo cells after 24 hrs by MTS assay; how it was run: as §1
[4] = test system: LoVo; assay: Cytotoxicity against human wild type LoVo cells at 100 uM after 24 hrs by MTS assay; how it was run: as §1

| SMILES | Activity [1] | IC50 [2] [µM] | IC50 [3] [µM] | Activity [4] |
| --- | --- | --- | --- | --- |
| Oc1ccc2cc(O)ccc2c1 | inactive |  |  |  |
| CC1(C)CCc2c(ccc3c4c(ccc23)OC(C)(C)CC4)O1 | inactive | 395 | 258 |  |
| CC1(C)CCc2c(ccc3cc(O)ccc23)O1 | Active | 27.4 | 34.5 |  |
| CC1(C)CCc2cc(CCO)ccc2O1 |  |  |  | inactive |
